Test results from PMC5322940 (Cell, 2016).

Molecular target: CB1 protein (Homo sapiens, UniProt P21554, D324T/DEL307-313/E273K/E323T/H320Y/I317L/I319V/INS325[…]/K326D/Q314A/Q328R/R331I/R340E/S316A/T210A/T283V/T321G/T330A/V329G)
Assay: Affinity mass spectrometry analysis of AM6538
Format: binding
Details: CB1 protein co-purified with AM6538
Method in brief: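 CB1–flavodoxin fusion expressed in HEK293F and purified in DDM/CHS. Membranes took up 20 µM test compound (3 h, 4 °C), then iodoacetamide; wash and elution buffers also carried test compound. Co-purified complex was desalted on G-25 to strip free ligand. About 1 µg was ultrafiltered (30 kDa cutoff, 13,000 g, 10 min, 4 °C) in 150 mM ammonium acetate, 0.02% DDM, 0.004% CHS; retained complex collected.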

SMILES: Cc1c(C(=O)NN2CCCCC2)nn(-c2ccc(Cl)cc2Cl)c1-c1ccc(C#CCCO[N+](=O)[O-])cc1 [AM6538, 4-(4-(1-(2,4-dichlorophenyl)-4-methyl-3-(piperidin-1-ylcarbamoyl)-1H-pyrazol-5-yl)phenyl)but-3-yn-1-yl nitrate]
- Covalent modification of CB1 cysteine residues: no evidence of covalent modification
